# Where a SMILES comes first, the peptide text is derived from it. [ ]: non-standard residue; d: D form. d2Nal = N[C@H](Cc1ccc2ccccc2c1)C(=O)O; d(hPhe) = N[C@H](CCc1ccccc1)C(=O)O; Aib = CC(C)(N)C(=O)O
# Species: Rattus norvegicus
# Test: Effective concentration for ability to release growth hormone from rat pituitary cells
# Assay type: functional, cell-based
# Details: Pituitary gland cell
# Method in brief: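 Rat anterior pituitaries were digested with 0.2% collagenase, 0.2% hyaluronidase and 200 U/mL DNase I. Cells were plated at 1.0 × 10⁵ cells/mL in DMEM with 7.5% horse serum and 5.0% fetal calf serum and cultured 3 days. After washes in medium with 20 mM HEPES pH 7.4, cells were exposed to compound for 15 min at 37 °C. Released GH was measured by RIA. EC50 was referenced to the maximal GH level from 10^-8 M KP-102.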
row,Structure (SMILES),EC50 [nM]
1,NCCNC(=O)[C@@H](Cc1ccc2ccccc2c1)NC(=O)CCN1C(=O)CCS(=O)(=O)c2ccccc21,10
2,NCCNC(=O)[C@@H](Cc1ccc2ccccc2c1)NC(=O)CN1C(=O)CCS(=O)(=O)c2ccccc21,100
3,CCOC(=O)[C@@H](CCc1ccccc1)NC(=O)[C@@H](Cc1c[nH]c2ccccc12)NC(=O)C(C)(C)N (H-[Aib]-[dW]-[d(hPhe)]-OEt),3
4,C[C@H](NC(=O)[C@@H](Cc1c[nH]c2ccccc12)NC(=O)[C@@H](N)Cc1c[nH]cn1)C(=O)N[C@@H](Cc1c[nH]c2ccccc12)C(=O)N[C@H](Cc1ccccc1)C(=O)N[C@H](CCCCN)C(N)=O,100
5,O=C(N[C@H](Cc1ccc2ccccc2c1)C(=O)N[C@@H](CO)Cc1ccc2ccccc2c1)C1CCNCC1,1.8
6,C[C@H](NC(=O)[C@@H](Cc1ccc2ccccc2c1)NC(=O)[C@@H](C)N)C(=O)N[C@@H](Cc1c[nH]c2ccccc12)C(=O)N[C@H](Cc1ccccc1)C(=O)N[C@@H](CCCCN)C(=O)O (H-[dA][d2Nal]AW[dF]K-OH),1
7,NCCNC(=O)[C@H](Cc1ccccc1)NC(=O)CN1C(=O)CCSc2ccccc21,1000
8,NC(=O)CN(CCc1ccccc1)C(=O)[C@@H](Cc1ccc2ccccc2c1)NC(=O)[C@@H](Cc1ccc2ccccc2c1)NC(=O)C1CCNCC1,0.1
9,C[C@H](NC(=O)[C@@H](Cc1ccc2ccccc2c1)NC(=O)[C@@H](C)N)C(=O)N[C@@H](Cc1c[nH]c2ccccc12)C(=O)N[C@H](Cc1ccccc1)C(=O)N[C@@H](CCCCN)C(N)=O [PRALMORELIN] (H-[dA][d2Nal]AW[dF]K-NH2),0.2
10,NCC(O)CNC(=O)[C@@H](Cc1ccc2ccccc2c1)NC(=O)CCCN1C(=O)CCSc2ccccc21 (some centres undefined),1
11,C[C@H](NC(=O)[C@@H](Cc1ccccc1)NC(=O)[C@@H](C)N)C(=O)N[C@@H](Cc1ccccc1)C(=O)N[C@H](Cc1ccccc1)C(=O)N[C@@H](CCCCN)C(N)=O (H-[dA][dF]AF[dF]K-NH2),10
12,CC(C)[C@H](NC(=O)[C@@H](Cc1c[nH]c2ccccc12)NC(=O)[C@@H](N)Cc1c[nH]cn1)C(=O)N[C@@H](Cc1c[nH]c2ccccc12)C(=O)N[C@H](Cc1ccccc1)C(=O)N[C@@H](CCCCN)C(N)=O (H-H[dW]VW[dF]K-NH2),> 1000
13,C[C@H](NC(=O)[C@@H](Cc1ccc2ccccc2c1)NC(=O)[C@@H](C)N)C(=O)N[C@@H](Cc1c[nH]c2ccccc12)C(=O)N[C@H](Cc1ccccc1)C(=O)O,10
14,NCCNC(=O)[C@@H](Cc1ccccc1)NC(=O)CN1C(=O)CCS(=O)(=O)c2ccccc21,1000

# From ChEMBL document CHEMBL1134283, “Rational design, discovery, and synthesis of a novel series of potent growth hormone secretagogues” (J Med Chem, 2001)
